Experimental data reported in ChEMBL document CHEMBL5058577, “EUbOPEN Chemogenomics Library 2 (Multiplex)” (2022).

Tested on: HEK-293T
Assay: Multiplex assay against HEK293T
Assay type: toxicity, cell-based
Conditions: human
Outline: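 Phenotypes for tubulin, mitochondrial mass and membrane permeability are expressed as per cents of healthy-nucleus cells. Cells were stained live at seeding with Hoechst33342, BioTracker Green Microtubule Cytoskeleton Dye, MitoTracker Red and Annexin V Alexa Fluor 680, then imaged after compound addition on a CQ1 microscope at 37°C and 5% CO2. Machine-learning gating in CellPathfinder separated Hoechst high-intensity objects from normal cells, divided normal cells by nuclear state (healthy, pyknosed, fragmented) and divided pyknosed cells into mitotic or apoptotic.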

[1] = 12 h, 1 µM, compound concentration 1 uM, replicate 1
[2] = 12 h, 1 µM, compound concentration 1 uM, replicate 2
[3] = 12 h, 10 µM, compound concentration 10 uM, replicate 1
[4] = 12 h, 10 µM, compound concentration 10 uM, replicate 2
[5] = 24 h, 1 µM, compound concentration 1 uM, replicate 1
[6] = 24 h, 1 µM, compound concentration 1 uM, replicate 2
[7] = 24 h, 10 µM, compound concentration 10 uM, replicate 1
[8] = 24 h, 10 µM, compound concentration 10 uM, replicate 2
[9] = 48 h, 1 µM, compound concentration 1 uM, replicate 1
[10] = 48 h, 1 µM, compound concentration 1 uM, replicate 2
[11] = 48 h, 10 µM, compound concentration 10 uM, replicate 1
[12] = 48 h, 10 µM, compound concentration 10 uM, replicate 2

CN1CCN2c3ncccc3Cc3ccccc3C2C1 (stereo unspecified) [MIRTAZAPINE]
Population Apoptotic (%) [1]: 58%
Population Fragmented Nuclei (%) [1]: 4%
Population Healthy Nuclei (%) [1]: 88%
Population Hoechst High Intensity Objects (%) [1]: 5%
Population Membrane Permeable-Phenotype (%) [1]: 0%
Population Mitochondria Different-Phenotype (%) [1]: 41%
Population Mitotic Cells (%) [1]: 41%
Population Normal (%) [1]: 94%
Population Pyknosed Nuclei (%) [1]: 7%
Population Tubulin-Different-Phenotype (%) [1]: 22%
Total Cell Count [1]: 402
Population Apoptotic (%) [2]: 51%
Population Fragmented Nuclei (%) [2]: 3%
Population Healthy Nuclei (%) [2]: 79%
Population Hoechst High Intensity Objects (%) [2]: 7%
Population Mitochondria Different-Phenotype (%) [2]: 68%
Population Mitotic Cells (%) [2]: 48%
Population Normal (%) [2]: 92%
Population Pyknosed Nuclei (%) [2]: 17%
Population Tubulin-Different-Phenotype (%) [2]: 21%
Total Cell Count [2]: 329
Population Apoptotic (%) [3]: 45%
Population Fragmented Nuclei (%) [3]: 9%
Population Healthy Nuclei (%) [3]: 75%
Population Hoechst High Intensity Objects (%) [3]: 6%
Population Membrane Permeable-Phenotype (%) [3]: 0%
Population Mitochondria Different-Phenotype (%) [3]: 49%
Population Mitotic Cells (%) [3]: 54%
Population Normal (%) [3]: 93%
Population Pyknosed Nuclei (%) [3]: 15%
Population Tubulin-Different-Phenotype (%) [3]: 43%
Total Cell Count [3]: 228
Population Apoptotic (%) [4]: 47%
Population Fragmented Nuclei (%) [4]: 5%
Population Healthy Nuclei (%) [4]: 79%
Population Membrane Permeable-Phenotype (%) [4]: 1%
Population Mitochondria Different-Phenotype (%) [4]: 64%
Population Mitotic Cells (%) [4]: 52%
Population Tubulin-Different-Phenotype (%) [4]: 36%
Total Cell Count [4]: 240
Population Apoptotic (%) [5]: 33%
Population Fragmented Nuclei (%) [5]: 9%
Population Healthy Nuclei (%) [5]: 80%
Population Hoechst High Intensity Objects (%) [5]: 3%
Population Membrane Permeable-Phenotype (%) [5]: 0%
Population Mitochondria Different-Phenotype (%) [5]: 35%
Population Mitotic Cells (%) [5]: 66%
Population Normal (%) [5]: 97%
Population Pyknosed Nuclei (%) [5]: 10%
Population Tubulin-Different-Phenotype (%) [5]: 18%
Total Cell Count [5]: 601
Population Apoptotic (%) [6]: 42%
Population Fragmented Nuclei (%) [6]: 6%
Population Healthy Nuclei (%) [6]: 79%
Population Hoechst High Intensity Objects (%) [6]: 6%
Population Mitochondria Different-Phenotype (%) [6]: 47%
Population Mitotic Cells (%) [6]: 57%
Population Normal (%) [6]: 93%
Population Pyknosed Nuclei (%) [6]: 14%
Population Tubulin-Different-Phenotype (%) [6]: 17%
Total Cell Count [6]: 373
Population Apoptotic (%) [7]: 44%
Population Fragmented Nuclei (%) [7]: 9%
Population Healthy Nuclei (%) [7]: 78%
Population Hoechst High Intensity Objects (%) [7]: 3%
Population Membrane Permeable-Phenotype (%) [7]: 0%
Population Mitochondria Different-Phenotype (%) [7]: 40%
Population Mitotic Cells (%) [7]: 55%
Population Normal (%) [7]: 96%
Population Pyknosed Nuclei (%) [7]: 12%
Population Tubulin-Different-Phenotype (%) [7]: 28%
Total Cell Count [7]: 274
Population Apoptotic (%) [8]: 32%
Population Fragmented Nuclei (%) [8]: 5%
Population Healthy Nuclei (%) [8]: 80%
Population Hoechst High Intensity Objects (%) [8]: 5%
Population Mitochondria Different-Phenotype (%) [8]: 44%
Population Mitotic Cells (%) [8]: 67%
Population Normal (%) [8]: 94%
Population Pyknosed Nuclei (%) [8]: 13%
Population Tubulin-Different-Phenotype (%) [8]: 18%
Total Cell Count [8]: 314
Population Apoptotic (%) [9]: 23%
Population Fragmented Nuclei (%) [9]: 11%
Population Healthy Nuclei (%) [9]: 82%
Population Hoechst High Intensity Objects (%) [9]: 2%
Population Membrane Permeable-Phenotype (%) [9]: 1%
Population Mitochondria Different-Phenotype (%) [9]: 19%
Population Mitotic Cells (%) [9]: 76%
Population Normal (%) [9]: 97%
Population Pyknosed Nuclei (%) [9]: 6%
Population Tubulin-Different-Phenotype (%) [9]: 13%
Total Cell Count [9]: 885
Population Apoptotic (%) [10]: 44%
Population Fragmented Nuclei (%) [10]: 13%
Population Healthy Nuclei (%) [10]: 80%
Population Hoechst High Intensity Objects (%) [10]: 3%
Population Membrane Permeable-Phenotype (%) [10]: 0%
Population Mitochondria Different-Phenotype (%) [10]: 21%
Population Mitotic Cells (%) [10]: 55%
Population Normal (%) [10]: 96%
Population Tubulin-Different-Phenotype (%) [10]: 9%
Total Cell Count [10]: 562
Population Apoptotic (%) [11]: 31%
Population Fragmented Nuclei (%) [11]: 14%
Population Healthy Nuclei (%) [11]: 74%
Population Hoechst High Intensity Objects (%) [11]: 2%
Population Membrane Permeable-Phenotype (%) [11]: 0%
Population Mitochondria Different-Phenotype (%) [11]: 36%
Population Mitotic Cells (%) [11]: 68%
Population Normal (%) [11]: 97%
Population Pyknosed Nuclei (%) [11]: 10%
Population Tubulin-Different-Phenotype (%) [11]: 20%
Total Cell Count [11]: 390
Population Apoptotic (%) [12]: 30%
Population Fragmented Nuclei (%) [12]: 11%
Population Healthy Nuclei (%) [12]: 81%
Population Hoechst High Intensity Objects (%) [12]: 3%
Population Mitochondria Different-Phenotype (%) [12]: 30%
Population Mitotic Cells (%) [12]: 69%
Population Normal (%) [12]: 96%
Population Pyknosed Nuclei (%) [12]: 7%
Population Tubulin-Different-Phenotype (%) [12]: 12%
Total Cell Count [12]: 521

CCNC1(C(N)=O)CCN(c2ncnc3c2nc(-c2ccccc2Cl)n3-c2ccc(Cl)cc2)CC1 [OTENABANT]
Population Apoptotic (%) [1]: 51%
Population Fragmented Nuclei (%) [1]: 8%
Population Healthy Nuclei (%) [1]: 80%
Population Hoechst High Intensity Objects (%) [1]: 10%
Population Membrane Permeable-Phenotype (%) [1]: 0%
Population Mitochondria Different-Phenotype (%) [1]: 48%
Population Mitotic Cells (%) [1]: 48%
Population Normal (%) [1]: 89%
Population Pyknosed Nuclei (%) [1]: 10%
Population Tubulin-Different-Phenotype (%) [1]: 52%
Total Cell Count [1]: 401
Population Apoptotic (%) [2]: 58%
Population Healthy Nuclei (%) [2]: 76%
Population Hoechst High Intensity Objects (%) [2]: 6%
Population Mitochondria Different-Phenotype (%) [2]: 66%
Population Mitotic Cells (%) [2]: 41%
Population Normal (%) [2]: 93%
Population Pyknosed Nuclei (%) [2]: 15%
Population Tubulin-Different-Phenotype (%) [2]: 44%
Total Cell Count [2]: 333
Population Apoptotic (%) [3]: 46%
Population Fragmented Nuclei (%) [3]: 3%
Population Healthy Nuclei (%) [3]: 74%
Population Hoechst High Intensity Objects (%) [3]: 16%
Population Membrane Permeable-Phenotype (%) [3]: 0%
Population Mitochondria Different-Phenotype (%) [3]: 82%
Population Mitotic Cells (%) [3]: 53%
Population Normal (%) [3]: 83%
Population Pyknosed Nuclei (%) [3]: 22%
Population Tubulin-Different-Phenotype (%) [3]: 50%
Total Cell Count [3]: 381
Population Apoptotic (%) [4]: 63%
Population Fragmented Nuclei (%) [4]: 4%
Population Healthy Nuclei (%) [4]: 67%
Population Hoechst High Intensity Objects (%) [4]: 9%
Population Mitochondria Different-Phenotype (%) [4]: 96%
Population Mitotic Cells (%) [4]: 36%
Population Normal (%) [4]: 90%
Population Pyknosed Nuclei (%) [4]: 27%
Population Tubulin-Different-Phenotype (%) [4]: 43%
Total Cell Count [4]: 251
Population Apoptotic (%) [5]: 49%
Population Fragmented Nuclei (%) [5]: 8%
Population Healthy Nuclei (%) [5]: 80%
Population Hoechst High Intensity Objects (%) [5]: 5%
Population Membrane Permeable-Phenotype (%) [5]: 0%
Population Mitochondria Different-Phenotype (%) [5]: 43%
Population Mitotic Cells (%) [5]: 50%
Population Normal (%) [5]: 94%
Population Pyknosed Nuclei (%) [5]: 11%
Population Tubulin-Different-Phenotype (%) [5]: 44%
Total Cell Count [5]: 474
Population Apoptotic (%) [6]: 40%
Population Fragmented Nuclei (%) [6]: 12%
Population Healthy Nuclei (%) [6]: 75%
Population Mitochondria Different-Phenotype (%) [6]: 47%
Population Mitotic Cells (%) [6]: 59%
Population Tubulin-Different-Phenotype (%) [6]: 41%
Total Cell Count [6]: 442
Population Apoptotic (%) [7]: 40%
Population Fragmented Nuclei (%) [7]: 8%
Population Healthy Nuclei (%) [7]: 71%
Population Hoechst High Intensity Objects (%) [7]: 17%
Population Membrane Permeable-Phenotype (%) [7]: 1%
Population Mitochondria Different-Phenotype (%) [7]: 79%
Population Mitotic Cells (%) [7]: 59%
Population Normal (%) [7]: 82%
Population Pyknosed Nuclei (%) [7]: 19%
Population Tubulin-Different-Phenotype (%) [7]: 56%
Total Cell Count [7]: 452
Population Apoptotic (%) [8]: 64%
Population Fragmented Nuclei (%) [8]: 6%
Population Healthy Nuclei (%) [8]: 77%
Population Hoechst High Intensity Objects (%) [8]: 13%
Population Membrane Permeable-Phenotype (%) [8]: 0%
Population Mitochondria Different-Phenotype (%) [8]: 95%
Population Mitotic Cells (%) [8]: 35%
Population Normal (%) [8]: 86%
Population Pyknosed Nuclei (%) [8]: 15%
Population Tubulin-Different-Phenotype (%) [8]: 53%
Total Cell Count [8]: 283
Population Apoptotic (%) [9]: 34%
Population Fragmented Nuclei (%) [9]: 12%
Population Healthy Nuclei (%) [9]: 78%
Population Hoechst High Intensity Objects (%) [9]: 4%
Population Membrane Permeable-Phenotype (%) [9]: 1%
Population Mitochondria Different-Phenotype (%) [9]: 29%
Population Mitotic Cells (%) [9]: 65%
Population Normal (%) [9]: 95%
Population Pyknosed Nuclei (%) [9]: 9%
Population Tubulin-Different-Phenotype (%) [9]: 30%
Total Cell Count [9]: 766
Population Apoptotic (%) [10]: 32%
Population Fragmented Nuclei (%) [10]: 8%
Population Healthy Nuclei (%) [10]: 82%
Population Membrane Permeable-Phenotype (%) [10]: 0%
Population Mitochondria Different-Phenotype (%) [10]: 30%
Population Mitotic Cells (%) [10]: 68%
Population Pyknosed Nuclei (%) [10]: 8%
Total Cell Count [10]: 604
Population Apoptotic (%) [11]: 52%
Population Fragmented Nuclei (%) [11]: 13%
Population Healthy Nuclei (%) [11]: 71%
Population Hoechst High Intensity Objects (%) [11]: 16%
Population Membrane Permeable-Phenotype (%) [11]: 2%
Population Mitochondria Different-Phenotype (%) [11]: 78%
Population Mitotic Cells (%) [11]: 47%
Population Normal (%) [11]: 83%
Population Pyknosed Nuclei (%) [11]: 15%
Population Tubulin-Different-Phenotype (%) [11]: 66%
Total Cell Count [11]: 560
Population Apoptotic (%) [12]: 70%
Population Fragmented Nuclei (%) [12]: 10%
Population Healthy Nuclei (%) [12]: 77%
Population Hoechst High Intensity Objects (%) [12]: 14%
Population Membrane Permeable-Phenotype (%) [12]: 0%
Population Mitochondria Different-Phenotype (%) [12]: 89%
Population Mitotic Cells (%) [12]: 29%
Population Normal (%) [12]: 85%
Population Pyknosed Nuclei (%) [12]: 12%
Population Tubulin-Different-Phenotype (%) [12]: 57%
Total Cell Count [12]: 325
